Bioassay records from PubChem.
Rows were chosen to be rich in hits. Some 4.4% of all compounds tested hit in one or more screens of this group.
MPTP block: blocks calcium-induced mitochondrial swelling; isolated mouse mitochondria, Ca2+ swelling absorbance, 30 min; inhibition, % at 10 µM; 1.4% of 360,000 active;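 active = inhibition of 50% or more, scaled per plate between neutral and stimulator controls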
EBI2 antag: antagonists of human EBI2 receptor; 0.81% of 360,000 active; inhibition, % at 5 µM; EBI2 beta-arrestin recruitment, luminescence, 7a,25-OHC stimulated; P32249; AID 651636; in the data active = inhibition above about 38%;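 also: enzyme fragment complementation signal reports receptor beta-arrestin coupling in cells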
Target sequence (P32249 whole entry, looked up, the tested form may be a part): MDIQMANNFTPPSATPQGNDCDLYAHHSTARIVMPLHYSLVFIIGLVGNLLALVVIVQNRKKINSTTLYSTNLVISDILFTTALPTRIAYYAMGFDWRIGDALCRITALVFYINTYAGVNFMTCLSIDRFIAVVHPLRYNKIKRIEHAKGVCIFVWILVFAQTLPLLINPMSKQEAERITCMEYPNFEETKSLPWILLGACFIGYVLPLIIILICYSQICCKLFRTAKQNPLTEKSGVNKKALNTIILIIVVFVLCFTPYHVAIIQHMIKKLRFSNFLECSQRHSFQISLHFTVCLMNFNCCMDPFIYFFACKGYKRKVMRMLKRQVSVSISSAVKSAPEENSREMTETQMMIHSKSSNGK
SENP1 inh: SENP1 (human) catalytic domain inhibition; recombinant SENP1 catalytic domain, CyPet-SUMO1-YPet FRET cleavage; inhibition, % at 10 µM; 0.21% of 360,000 active; AID 624204;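 active = inhibition at least 30% at 10 µM, raw YFP signal under a set limit, fluorescence ratio 0.5 to 1.5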
Target sequence (Q9P0U3 419-644 limits assumed): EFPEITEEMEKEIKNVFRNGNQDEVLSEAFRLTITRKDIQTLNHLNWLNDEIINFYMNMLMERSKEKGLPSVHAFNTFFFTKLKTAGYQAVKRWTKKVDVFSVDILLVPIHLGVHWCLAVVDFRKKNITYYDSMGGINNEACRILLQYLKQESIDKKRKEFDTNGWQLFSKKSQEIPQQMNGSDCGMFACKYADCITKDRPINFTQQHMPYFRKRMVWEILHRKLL
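Test system: recombinant human SENP1 catalytic domain, His6-tagged / Medium: pH 8 Tris buffer with EDTA, NaCl, BME, BSA, NP40, catalase / Also added: SUMO1 FRET substrate flanked by Cypet and Ypet, 25 nM / Times: 50 min reaction at room temperature / Signal: FRET, CFP and YFP emission / Control set: no-enzyme low control and enzyme-plus-DMSO high control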
GRIN3A LBD mod: NR3A (human) ligand-binding domain modulation; NR3A LBD differential scanning fluorimetry, Tm shift; 0% = protein alone, 100% = glycine-bound protein; Tm shift relative to glycine control, % at 25 µM; 2.5% of 340,000 active; AID 1259313;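 active = melting temperature shift of at least 10% of the positive control shift, at one fixed dose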
Of the large screens only hits and unclear results are named; the others gave an inactive call.

CN(C(=O)CSc1nc(-c2ccccc2)cn1N)C(c1ccccc1)c1ccccc1	EBI2 antag 36
O=C(COc1cccc(NC(=O)c2cccs2)c1)c1ccc(F)cc1	GRIN3A LBD mod 13
COc1cccc(NCc2cc(=O)oc3cc(-c4ccccc4)c(O)cc23)c1	GRIN3A LBD mod 28
O=C(Nc1ccc(NC(=S)NC(=O)c2ccccc2Cl)cc1)c1cccc(Cl)c1	GRIN3A LBD mod 18
CCOC(=O)c1c(NC(=O)CSc2ncnc3[nH]ncc23)sc2c1CCC(C)C2 (stereo unspecified)	none
C=C[C@@H]1c2cc(C)ccc2N(S(=O)(=O)c2ccc(C)cc2)[C@H](c2ccccc2)C1(C#N)S(=O)(=O)c1ccccc1 (stereo partly specified)	none
Cc1cccc(C(=O)OCC(=O)c2c(C)[nH]c3ccccc23)c1O	GRIN3A LBD mod 29
CC1(C(=O)NS(=O)(=O)c2ccc(Cl)s2)CCN1C(=O)Cc1ccc(Cl)cc1Cl (stereo unspecified)	none (no result: GRIN3A LBD mod)
CC1=C(C(=O)N2CCOCC2)CC(CC(=O)NCc2cccs2)C(=O)N1CCC1=CCCCC1 (stereo unspecified)	none (no result: GRIN3A LBD mod)
COC(=O)Cn1ccnc1[N+](=O)[O-]	none (no result: GRIN3A LBD mod)
Cn1c(SCC(=O)Nc2sccc2C(N)=O)nc2ccccc2c1=O	GRIN3A LBD mod 35
Cc1ccc(NC(=O)CN2C(=O)CCS(=O)(=O)c3ccccc32)cc1Cl	GRIN3A LBD mod 15
Cc1cccc([C@@H]2[C@@H]3C(=O)N(Cc4ccccc4)C(=O)[C@@H]3[C@]3(C)C(=O)N(c4ccc(C(F)(F)F)cc4)C(=O)N23)c1	GRIN3A LBD mod 13
Cc1cccc(OCC(=O)Nc2ccc(C(=O)Nc3ccccc3C(=O)O)cc2)c1	none (no result: GRIN3A LBD mod)
Cc1ccc(CNC(=O)c2ccc3c(=O)[nH]c4c(C(=O)NCC5CCCO5)sc(=S)n4c3c2)cc1 (stereo unspecified)	SENP1 inh 39
O=C(NNC(=O)c1ccc(NC(=O)C2CC2)cc1)c1ccc(F)cc1	none
N#C/C(=C\c1ccc(OC(=O)c2cccs2)cc1)c1nc2ccccc2[nH]1	none
Cc1ccc2nc(Cl)c(/C=N/NC(=O)[C@H]3C[C@@H]3c3ccccc3)cc2c1	none
COc1cc(NC(=O)c2ccc(N3CC4CC(C3)c3cccc(=O)n3C4)c(NC(=O)c3ccncc3)c2)cc(OC)c1OC (stereo unspecified)	none
C[C@@H]1CN([C@H](C)CO)C(=O)CCCn2nncc2CO[C@H]1CN(C)S(=O)(=O)c1cccc(F)c1	none (no result: GRIN3A LBD mod)
Cc1ccc(CN2CCN(CC(=O)N=Nc3c(O)[nH]c4ccccc34)CC2)cc1	GRIN3A LBD mod 19.9
Cc1ccccc1N1C(S)=C(C#N)C(=O)NC12CCCCC2	none
CN(C)c1cccc(CNC(=O)c2ccc3nc([C@@H]4O[C@H](CO)[C@H](O)[C@H](O)[C@H]4O)[nH]c3c2)c1	none (no result: GRIN3A LBD mod)
Cc1ccc(C(=O)NNC2=NC(C)(C)Cc3ccccc32)cc1	none
O=C(/C=C/c1cccs1)Nc1ccc(N2CCOCC2)c(S(=O)(=O)Nc2cc(Cl)ccc2Cl)c1	GRIN3A LBD mod 10
FC(F)Oc1ccc(NC(=S)NC2CCCCCCC2)cc1	none
COC(=O)C(CC(=O)c1ccc(Cl)cc1)c1ccc(C)cc1 (stereo unspecified)	GRIN3A LBD mod 15
Clc1ccc(Nc2ccc(Cl)nn2)cc1	GRIN3A LBD mod 24
COc1ccc(CCNCC(=O)Nc2ccc(C(=O)N3CCCCC3)cc2)cc1	GRIN3A LBD mod 19.7
O=C(Nc1ccc(Cl)cc1Cl)c1ccc(-c2ccccc2)cc1	none
COc1ccc(S(=O)(=O)N2CCOCC2)cc1NC(=O)c1ccc2c(c1)OCCO2	none
Cc1ccc(C(=O)/C=C/Nc2ccc3c(c2)OCO3)cc1	GRIN3A LBD mod 17.4
CN1C2C=C(N(CCc3c[nH]c4ccccc34)C(=O)c3ccc(Cl)cc3)CC1CC2 (stereo unspecified)	EBI2 antag 61
CN1C(C(=O)NCCc2cccs2)CC2Cn3c(nc4cc5ccccc5cc43)C21 (stereo unspecified)	none
O=C(c1ccc(N2CCCC2=O)cc1)N1CCOCC1	none
CC(=O)c1ccc(N(CC(=O)NC2CCCC2)C(=O)CNC(=O)c2ccco2)cc1	none
CCOC(=O)Cc1csc(SCC(=O)Nc2cc(C)ccc2OC)n1	none
COc1ccc(NC(=O)Nc2ccc(F)c(F)c2)c(OC)c1	GRIN3A LBD mod 22
COc1ccc(S(=O)(=O)N(C)C[C@H]2Oc3ccc(NS(=O)(=O)c4ccc(F)cc4)cc3C(=O)N([C@H](C)CO)C[C@@H]2C)cc1	none
Cc1ccc(NC(=O)CN2C(=O)NC(Cc3ccccc3)C2=O)cc1Cl (stereo unspecified)	GRIN3A LBD mod 15
CCCC(O)(CCC)C(=O)NN1CCCCC1	GRIN3A LBD mod 27
COc1cccc(C(=O)Nc2cccc(NC(=O)c3cccs3)c2)c1	GRIN3A LBD mod 17
COc1ccc(C(=O)Nn2c(SCc3cccc([N+](=O)[O-])c3)nc3ccccc3c2=O)cc1	GRIN3A LBD mod 17
Cc1nn(Cc2ccc(F)cc2)c(C)c1NC(=O)c1cnn2c1NC(c1cccs1)CC2C(F)(F)F (stereo unspecified)	EBI2 antag 37
COc1ccc(-c2csc(NC(=O)Nc3ccccc3)n2)cc1	GRIN3A LBD mod 26
Cc1cc(Cl)c(C(=O)Nc2cccc(C(F)(F)F)c2)c(C)n1	none
OCCN(CCO)c1ccc(C(c2ccc(Cl)cc2)c2ccc(N(CCO)CCO)cc2Cl)c(Cl)c1	GRIN3A LBD mod 28
c1ccc(-c2sc3ccccc3c2-c2ccc(OCCN3CCCCC3)cc2)cc1	none
Cc1ccc(Nc2c([N+](=O)[O-])ccc3c2=NC2(CCCCC2)N=3)cc1	EBI2 antag 62
CCCCS(=O)(=O)/C=C\C=C/S(=O)(=O)CCCC	EBI2 antag 51
Cc1ccc(C)c(N2CC(C(=O)Nc3nccs3)CC2=O)c1 (stereo unspecified)	none
OCc1ncc(-c2ccccc2)s1	GRIN3A LBD mod 10.3
Cc1ccc(C(=O)Nc2ccccc2OC(F)F)cc1	GRIN3A LBD mod 13
COc1ccc(-c2ccnc(SCC(=O)c3ccc(Br)cc3)n2)cc1	GRIN3A LBD mod 26
CCOC(=O)c1nnn(-c2nonc2-n2cccc2)c1CN1CCCCC1	GRIN3A LBD mod 18
CC(C)=CCc1c2c(c3occ(-c4ccc(O)c(O)c4)c(=O)c3c1O)C=CC(C)(C)O2	GRIN3A LBD mod 27
OC[C@@H]1[C@@H](c2ccc(Cl)cc2)C(c2ccc(F)cc2)=NN1c1ccccc1	GRIN3A LBD mod 30
O=C(COc1ccc(-c2nnco2)cc1)Nc1c(F)cccc1F	GRIN3A LBD mod 14
COc1ccc(CNC(=O)COC(=O)CN2C(=O)C3CC=CCC3C2=O)cc1 (stereo unspecified)	none
Cc1c(C(=O)Nc2ccc3c(c2)OCCO3)sc2nc(-c3ccccc3)cn12	GRIN3A LBD mod 27.1
O=C(CC1S/C(=N/N=C/c2c[nH]c3ccc(OCc4ccccc4)cc23)NC1=O)Nc1ccccc1 (stereo unspecified)	GRIN3A LBD mod 23
CCn1c(N)c(C(=O)NCC2CCCO2)sc1=S (stereo unspecified)	none
Cn1nc(N)nc1N1CCN(c2ccc(F)cc2)CC1	none
